Ecoli rRNA inh = selective bacterial rRNA inhibition in E. coli | actives 1.6% (n = 350,000) | AID 720706 | GFP signal change (wild-type ribosome), % (test concentration not listed) | E. coli WT GFP vs humanized-ribosome RFP mutants, fluorescence, 24 h; active compounds read low; DMSO median 0, no signal -100;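 active = significant combined selectivity score with lowered wild-type GFP, culture density cut under 30%, mutant RFP and density less affected; inactive = any of these conditions unmet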
S100A4 inh HTS = blocks human S100A4 binding to myosin IIA peptide; actives 0.14% (n = 360,000); inhibition, % at 10.7 µM; S100A4/TAMRA-MyoIIA peptide fluorescence polarization; P26447;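 active = mean inhibition of at least 70% across replicates, with every replicate also reaching that level; inconclusive = mean inhibition reaches 70% but some replicates fall short; inactive = mean inhibition below 70%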
Target sequence (P26447 whole entry, looked up): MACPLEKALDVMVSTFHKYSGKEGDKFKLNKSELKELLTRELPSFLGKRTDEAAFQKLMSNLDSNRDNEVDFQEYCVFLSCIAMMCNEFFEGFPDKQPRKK
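Test system: S100A4 monomer protein. Medium: HEPES buffer with Ca2+, pH 7.2. Reagent: fluorescent myosin IIA peptide, 5 nM. Compound dosing: single-point compound testing. Timing: 5 min between mix addition and reading. Benchmarks: DMSO neutral and TFP positive wells.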
DENV2 CPE = protects cells from dengue virus 2 cytopathic effect; CPE inhibition, % at 9.99 µM; DENV2-infected cells, cytopathic effect rescue, plate reader; actives 1.7% (n = 350,000); AID 651640; in the data active = CPE inhibition above about 20%, passing the limit was not always enough; inconclusive = no clear call, values can overlap the other calls; tested in BHK-21 cells
AF4-AF9 inh = MLL-AF4/AF9 protein interaction inhibition; AlphaScreen, biotin-AF4 peptide binding to FLAG-AF9; inhibition, % at 10 µM; actives 0.47% (n = 350,000); AID 651704;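 active = every replicate reaching a set inhibition limit, whatever the replicate mean, cut at about 25% in these data; inconclusive = mean inhibition reaches that limit but some replicates miss it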
Target sequence (P42568 whole entry, looked up): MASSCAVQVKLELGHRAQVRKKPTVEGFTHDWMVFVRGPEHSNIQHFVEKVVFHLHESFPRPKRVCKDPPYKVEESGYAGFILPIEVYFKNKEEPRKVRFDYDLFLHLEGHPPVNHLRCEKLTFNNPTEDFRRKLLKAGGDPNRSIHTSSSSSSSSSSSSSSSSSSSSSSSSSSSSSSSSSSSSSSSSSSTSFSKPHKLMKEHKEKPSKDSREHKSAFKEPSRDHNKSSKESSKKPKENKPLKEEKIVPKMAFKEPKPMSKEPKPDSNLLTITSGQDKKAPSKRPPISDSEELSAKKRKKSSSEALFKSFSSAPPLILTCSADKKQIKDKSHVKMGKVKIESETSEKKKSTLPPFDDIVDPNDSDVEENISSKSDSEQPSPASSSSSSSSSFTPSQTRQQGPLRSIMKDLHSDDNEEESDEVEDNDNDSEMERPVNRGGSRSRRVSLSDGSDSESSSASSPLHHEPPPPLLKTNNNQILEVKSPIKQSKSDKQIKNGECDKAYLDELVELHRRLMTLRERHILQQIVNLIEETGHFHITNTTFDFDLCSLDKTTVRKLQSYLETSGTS
Cneo AK release = Cryptococcus neoformans lysis via adenylate kinase release; actives 0.2% (n = 360,000); C. neoformans lysis, adenylate kinase release luminescence, 4 h; normalised: neutral wells 0, clomiphene wells 100; lysis activity, % at 15 µM;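 active = mean lysis activity across replicates of at least 80%, whatever share of replicates individually reach that level; inactive = mean lysis activity below 80%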
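Assay system: log-phase C. neoformans yeast / Quantity: yeast cell density of 5 × 10^6 cells/mL / Medium: fresh YPD growth medium / Compound: single dose / Timing: static 4 h at 37 °C with compound, 1 h detection / Measured by: adenylate kinase release luminescence / Read-out: lysis from increased AK signal / Benchmarks: Clomiphene as positive lysis control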
PfHsp90 set2 = growth inhibition of yeast expressing Plasmodium Hsp90; actives 0.32% (n = 310,000); S. cerevisiae expressing PfHsp90, BacTiter-Glo ATP, 48 h; yeast lacking PDR1 and PDR3 efflux regulators; inhibition, % at 9.4 µM;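 active = every replicate shows inhibition above about 80%, whatever the replicate mean, limit read from the data; inconclusive = mean inhibition reaches the set limit but some replicate falls short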
Each line names hits and unclear results; the compound was inactive in the other large screens. Compounds with a hit are over-represented: about 3.2% of the library has one in this group of screens.

CC1(Oc2cccc(F)c2)CCN(Cc2csc3ccccc23)C1 (configuration not stated)	DENV2 CPE inconclusive (no result: PfHsp90 set2)
O=C(C[C@@H]1CC[C@H]2[C@@H](COC[C@@H](O)CN2S(=O)(=O)c2ccccc2F)O1)NCc1ccccc1F	none (no result: PfHsp90 set2)
C[C@H](CO)N1C[C@H](C)[C@@H](CN(C)C)Oc2ncc(-c3cccnc3)cc2C1=O	DENV2 CPE inconclusive (no result: Ecoli rRNA inh, PfHsp90 set2)
C[C@@H]1CCCCO[C@@H](CN(C)C(=O)C2CCCCC2)[C@H](C)CN([C@H](C)CO)C(=O)c2cc(NC(=O)c3ccncc3)ccc2O1	DENV2 CPE 136 (no result: PfHsp90 set2)
Oc1ccc(N=Nc2c(O)ccc3ccccc23)cc1	PfHsp90 set2 127
N#C[C@@H]1[C@@H](c2ccccc2C2=CCCCC2)[C@@H](CO)N1C(=O)CN1CCOCC1	DENV2 CPE 30 (no result: Cneo AK release, PfHsp90 set2)
CCOc1ccc2oc(C(=O)N(C)CC(=O)Nc3ccc(OCC)c(OCC)c3)c(C)c2c1	Ecoli rRNA inh -28, DENV2 CPE inconclusive
CC1Cc2ccccc2N1C(=O)COC(=O)c1ccc(O)cc1 (configuration not stated)	none
C[C@H](CO)N1C[C@H](C)[C@@H](CN(C)S(=O)(=O)c2ccc(Cl)cc2)Oc2ccc(NC(=O)Nc3ccccc3)cc2CC1=O	none (no result: PfHsp90 set2)
CN(C)C(=O)C[C@@H]1CC[C@H]2[C@@H](COC[C@H](O)CN2Cc2nccs2)O1	none (no result: PfHsp90 set2)
C[C@@H]1CCCCO[C@@H](CN(C)Cc2ccc(C(F)(F)F)cc2)[C@H](C)CN([C@@H](C)CO)C(=O)c2cc(N(C)C)ccc2O1	AF4-AF9 inh 32 (no result: PfHsp90 set2)
CCOc1cc(CNc2ccc(Br)cc2)cc(Br)c1OCC(=O)NC(C)(C)C	S100A4 inh HTS inconclusive (no result: Cneo AK release)
C/C=C/c1ccccc1[C@H]1[C@@H](C#N)N(C(=O)CN2CCOCC2)[C@@H]1CO	DENV2 CPE 39 (no result: Cneo AK release, PfHsp90 set2)
COc1ccc(-c2nc(N=Nc3ccc(O)cc3)n[nH]2)cc1	Ecoli rRNA inh -27.0
CNC(=S)c1cc(C(C)(C)C)c(O)c(C(C)(C)C)c1	Ecoli rRNA inh -21 (no result: Cneo AK release)
CC(=O)Nc1ccc2c(c1)C(=O)N(C)[C@@H]1CC[C@@H](CC(=O)NCc3ccc(F)cc3)O[C@H]1CO2	none (no result: PfHsp90 set2)
O=C(NC[C@@H]1[C@@H](c2ccccc2)[C@@H](CO)N1CC1CCCC1)c1cccnc1	DENV2 CPE 39 (no result: S100A4 inh HTS, AF4-AF9 inh, PfHsp90 set2)
CC(=O)N(C)C[C@@H]1Oc2cc(C#Cc3cccnc3)ccc2S(=O)(=O)N([C@H](C)CO)C[C@@H]1C	none (no result: PfHsp90 set2)
CCC(=O)Nc1ccc2c(c1)C(=O)N(C)[C@@H]1CC[C@@H](CC(=O)NC3CCCC3)O[C@@H]1CO2	none (no result: PfHsp90 set2)
Cc1ccc(CNC(=O)c2ccc(Br)o2)cc1	Ecoli rRNA inh -18
COc1ccc(/C(C)=N/NC(=O)Cc2c(C)nc(C)[nH]c2=O)cc1	none (no result: Cneo AK release)
COCCNC(=O)C[C@H]1CC[C@@H]2[C@H](COc3ccc(NC(=O)C4CCOCC4)cc3C(=O)N2C)O1	none (no result: PfHsp90 set2)
CCS(CC)=NS(=O)(=O)c1ccc(NC(C)=O)cc1	Cneo AK release 123 (no result: Ecoli rRNA inh, S100A4 inh HTS, DENV2 CPE, AF4-AF9 inh)
Oc1ccc(/C=C/c2ccc3cccc(O)c3n2)cc1Br	AF4-AF9 inh 26, PfHsp90 set2 108
O=C(O)c1ccccc1C(=O)NCc1c(Cl)cccc1Sc1ccc(Cl)cc1	Ecoli rRNA inh -29, DENV2 CPE 26
CCOC(=O)CNC(=S)N(Cc1cccs1)C1CCCCC1	DENV2 CPE 21 (no result: Cneo AK release)
CN1c2ccc(Br)cc2[C@H]2[C@H](CCN2C(=O)C2CCC2)[C@H]1CO	DENV2 CPE 105 (no result: Cneo AK release, PfHsp90 set2)
NC(c1csc(NC(=O)Nc2cccc(Cl)c2)n1)C1CCCCC1 (configuration not stated)	DENV2 CPE 112, AF4-AF9 inh inconclusive (no result: PfHsp90 set2)
COc1ccc(CN(C)C[C@@H]2Oc3ccc(NS(=O)(=O)c4ccccc4)cc3CC(=O)N([C@H](C)CO)C[C@H]2C)cc1	S100A4 inh HTS 134 (no result: PfHsp90 set2)
O=C(NCc1ccccc1)c1csc(-c2cccnc2)n1	Ecoli rRNA inh -37 (no result: Cneo AK release)
Cc1noc(C)c1NC(=O)Nc1ccc2c(c1)C(=O)N([C@@H](C)CO)C[C@@H](C)[C@H](CN(C)Cc1ccc(Cl)c(Cl)c1)OCCCC[C@H](C)O2	none (no result: PfHsp90 set2)
CO[C@H]1CN(C)C(=O)c2ccc(NC(=O)NC(C)C)cc2OC[C@H](C)N(Cc2ccc(-c3ccccn3)cc2)C[C@H]1C	DENV2 CPE 68.2 (no result: PfHsp90 set2)
Cc1ccc(S(=O)(=O)N[C@@H]2CC[C@@H](CCn3cc(-c4ccccc4F)nn3)O[C@@H]2CO)cc1	none (no result: PfHsp90 set2)
C[C@H](CO)N1C[C@H](C)[C@H](CN(C)Cc2ccccc2)Oc2cc(C#CCN(C)C)ccc2S1(=O)=O	none (no result: PfHsp90 set2)
CC(C)NC(=O)Nc1ccc2c(c1)C(=O)N([C@H](C)CO)C[C@@H](C)[C@@H](CN(C)C(=O)NC1CCCCC1)OCCCC[C@@H](C)O2	none (no result: S100A4 inh HTS, DENV2 CPE, Cneo AK release, PfHsp90 set2)
Cc1noc(C)c1C(=O)N(C)C[C@H]1OCc2ccccc2-c2c(n(C)c3ccccc23)C(=O)N([C@H](C)CO)C[C@H]1C	none (no result: PfHsp90 set2)
C[C@H]1CN([C@@H](C)CO)C(=O)c2cccc(NC(=O)Nc3ccccc3)c2O[C@H]1CN(C)C(=O)Nc1ccccc1	none (no result: S100A4 inh HTS, DENV2 CPE, Cneo AK release, PfHsp90 set2)
COc1ccc(Cc2c(-c3ccco3)nc3ccc(Br)cn23)c(C)c1	DENV2 CPE inconclusive (no result: PfHsp90 set2)
Cc1ccc(S(=O)(=O)N(C)C[C@@H]2OCCCC[C@H](C)Oc3ccc(NC(=O)Nc4ccc(C(F)(F)F)cc4)cc3C(=O)N([C@@H](C)CO)C[C@@H]2C)cc1	none (no result: PfHsp90 set2)
C[C@@H]1CCCCO[C@@H](CN(C)Cc2ccc(C(F)(F)F)cc2)[C@H](C)CN([C@H](C)CO)C(=O)c2cc(N(C)C)ccc2O1	AF4-AF9 inh 40 (no result: PfHsp90 set2)
CCCNC(=O)C[C@H]1CC[C@H]2[C@@H](COc3ccc(NC(=O)NCC)cc3C(=O)N2C)O1	none (no result: PfHsp90 set2)
CCCC(=O)Nc1ccc2c(c1)C(=O)N(C)C[C@H](OC)[C@H](C)CN(C(=O)c1cccnc1)[C@@H](C)CO2	DENV2 CPE inconclusive (no result: PfHsp90 set2)
CCCN1C(=O)/C(=C/c2nc3ccccc3c(=O)[nH]2)c2ccccc21	none (no result: Cneo AK release)
C[C@H]1CN([C@@H](C)CO)C(=O)c2cc(NS(=O)(=O)c3cn(C)cn3)ccc2O[C@H]1CN(C)C(=O)Nc1cccc2ccccc12	none (no result: PfHsp90 set2)
O=C([C@H]1[C@H](CO)[C@H]2Cn3c(cccc3=O)[C@@H]1N2Cc1cccc(Cl)c1)N1CCCCC1	DENV2 CPE 34 (no result: PfHsp90 set2)
CCS(=O)(=O)N1CC(=O)N2[C@H](CO)[C@@H](c3ccc(C#CC4CC4)cc3)[C@@H]2C1	none (no result: Cneo AK release, PfHsp90 set2)
COc1ccc2c3c([nH]c2c1)[C@H](CO)N(C(=O)Nc1ccc(F)cc1)CC31CN(CC2CC2)C1	DENV2 CPE 29 (no result: S100A4 inh HTS, Cneo AK release, PfHsp90 set2)
COc1ccc(S(=O)(=O)N(C)C[C@H]2OCCCC[C@H](C)Oc3ccc(NC(=O)Nc4ccc5c(c4)OCO5)cc3C(=O)N([C@H](C)CO)C[C@H]2C)cc1	none (no result: PfHsp90 set2)
C[C@H](CO)N1C[C@H](C)[C@H](CN(C)C)OCCCC[C@H](C)Oc2ccc(NC(=O)c3ccncc3)cc2C1=O	none (no result: PfHsp90 set2)
O=C(C[C@H]1C[C@@H]2c3cc(NS(=O)(=O)c4ccc(F)cc4)ccc3O[C@@H]2[C@H](CO)O1)NCC1CC1	none (no result: S100A4 inh HTS, AF4-AF9 inh, PfHsp90 set2)
CC(N)=Nc1ccc([N+](=O)[O-])cc1	none (no result: Ecoli rRNA inh, S100A4 inh HTS, DENV2 CPE, AF4-AF9 inh)
O=[N+]([O-])/C=C\c1ccc(N2CCCC2)c(F)c1	PfHsp90 set2 106 (no result: Ecoli rRNA inh, S100A4 inh HTS, DENV2 CPE, AF4-AF9 inh)

Screening results: PubChem, Broad Institute
